Measurements from ChEMBL document CHEMBL1140994, “Ranking the selectivity of PubChem screening hits by activity-based protein profiling: MMP13 as a case study” (Bioorg Med Chem, 2009).
Activity calls are given as the source filed them. The calls are words filed in the database; no cut-off is given here.

Assays:
[1] = biological target: T1, Matrix metalloproteinase-9 (Homo sapiens, UniProt P14780); experiment: Inhibition of human recombinant MMP9 by fluorogenic substrate assay
Outline: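 Enzyme (MMP8 6 nM, MMP9 2 nM, MMP13 1.5 nM final) preincubated with inhibitor 30 min in 50 mM HEPES pH 7.5, 10 mM CaCl2, 0.05% Brij-35, at RT. Mca-PLGL-Dpa-AR-NH2 added at 5 μM; fluorescence (ex 328/em 393 nm) read each minute for 10 min. Initial rates by linear least squares; IC50 from variable-slope sigmoidal fit. Triplicate; mean with 95% CI.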

[2] = biological target: Matrilysin (Homo sapiens) (UniProt P09237); experiment: Inhibition of human recombinant MMP7 at 200 uM by HxBPyne probe-based competitive activity based protein profiling assay in presence of 5 uM HxBpane competitor
Outline: (§1)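 Recombinant enzyme at 0.5 μM final in mouse liver soluble proteome (1 mg protein/mL in PBS). HxBPyne probe cocktail 0.5 μM total final, with inhibitor 200 μM or DMSO. Preincubated 30 min on ice, then UV 365 nm for 1 h on ice. Rhodamine-azide click chemistry, 1 h RT in dark. SDS-PAGE with in-gel fluorescence; band intensity given as % of DMSO control.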

Collagenase 3 [3] = biological target: T2, Collagenase 3 (Homo sapiens, UniProt P45452); experiment: Inhibition of human recombinant MMP13 by HxBPyne probe-based competitive activity based protein profiling assay
[4] = biological target: Methionine aminopeptidase 2 (Homo sapiens) (UniProt P50579); experiment: Inhibition of human recombinant METAP2 at 200 uM by HxBPyne probe-based competitive activity based protein profiling assay in presence of 200 uM HxBpane competitor
Outline: (§2)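 Metalloprotease at 1.6 μM final in PBS, without liver proteome. HxBPyne probe cocktail 20 μM final, with inhibitor 200 μM or DMSO. Preincubated 30 min on ice, then irradiated 365 nm for 1 h on ice. Rhodamine-azide click chemistry, then SDS-PAGE and in-gel fluorescence scanning. Integrated band intensity expressed as % of DMSO control.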

[5] = biological target: Matrix metalloproteinase-24 (Homo sapiens) (UniProt Q9Y5R2); experiment: Inhibition of human recombinant MMP24 at 200 uM by HxBPyne probe-based competitive activity based protein profiling assay in presence of 5 uM HxBpane competitor; outline: as §1
[6] = biological target: 72 kDa type IV collagenase (Homo sapiens) (UniProt P08253); experiment: Inhibition of human recombinant MMP2 at 200 uM by HxBPyne probe-based competitive activity based protein profiling assay in presence of 5 uM HxBpane competitor; outline: as §1
[7] = biological target: Neprilysin (Homo sapiens) (UniProt P08473); experiment: Inhibition of human recombinant neprilysin at 200 uM by HxBP-Rh probe-based competitive activity based protein profiling assay in presence of 200 uM HxBP-alkyne
Outline: (§3)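 Enzyme 0.5 μM final, in PBS (ADAMTS4, neprilysin) or in 1 mg/mL mouse liver soluble proteome (MMP9). HxBP-Rh probe 0.5 μM final with 200 μM inhibitor or DMSO. Preincubated 30 min on ice, UV 365 nm 1 h on ice. Deglycosylated with PNGase F, then SDS-PAGE with fluorescence scanning. Activity given relative to DMSO control.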

[8] = biological target: T1, Matrix metalloproteinase-9; experiment: Inhibition of human recombinant MMP9 at 200 uM by HxBP-Rh probe-based competitive activity based protein profiling assay in presence of 200 uM HxBP-alkyne; outline: as §3
[9] = biological target: Angiotensin-converting enzyme 2 (Homo sapiens) (UniProt Q9BYF1); experiment: Inhibition of human recombinant ACE2 at 200 uM by HxBPyne probe-based competitive activity based protein profiling assay in presence of 200 uM HxBpane competitor; outline: as §2
[10] = biological target: Matrix metalloproteinase-16 (Homo sapiens) (UniProt P51512); experiment: Inhibition of human recombinant MMP16 at 200 uM by HxBPyne probe-based competitive activity based protein profiling assay in presence of 5 uM HxBpane competitor; outline: as §1
[11] = biological target: A disintegrin and metalloproteinase with thrombospondin motifs 1 (Homo sapiens) (UniProt Q9UHI8); experiment: Inhibition of human recombinant ADAMTS1 at 200 uM by HxBPyne probe-based competitive activity based protein profiling assay in presence of 5 uM HxBpane competitor; outline: as §1
Neutrophil collagenase = Neutrophil collagenase (Homo sapiens, UniProt P22894); experiment: Inhibition of human recombinant MMP8 at 200 uM by HxBPyne probe-based competitive activity based protein profiling assay in presence of 5 uM HxBpane competitor; outline: as §1
[12] = biological target: T3, Stromelysin-3 (Homo sapiens) (UniProt P24347); experiment: Inhibition of human recombinant MMP11 at 200 uM by HxBPyne probe-based competitive activity based protein profiling assay in presence of 5 uM HxBpane competitor; outline: as §1
T3 sequence (whole entry): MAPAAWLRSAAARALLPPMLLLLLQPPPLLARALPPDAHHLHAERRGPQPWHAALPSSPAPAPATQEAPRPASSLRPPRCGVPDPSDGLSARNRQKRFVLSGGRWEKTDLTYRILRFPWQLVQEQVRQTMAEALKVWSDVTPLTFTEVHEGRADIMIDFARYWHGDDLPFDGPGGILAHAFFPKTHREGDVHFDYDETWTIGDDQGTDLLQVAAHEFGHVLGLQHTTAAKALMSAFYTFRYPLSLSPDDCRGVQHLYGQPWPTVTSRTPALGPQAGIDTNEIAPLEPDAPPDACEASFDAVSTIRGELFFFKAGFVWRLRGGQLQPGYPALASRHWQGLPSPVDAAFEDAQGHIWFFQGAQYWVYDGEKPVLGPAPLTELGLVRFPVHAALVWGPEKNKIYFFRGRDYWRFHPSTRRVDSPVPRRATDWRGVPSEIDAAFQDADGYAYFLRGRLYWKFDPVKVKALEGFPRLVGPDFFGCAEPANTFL

[13] = biological target: Stromelysin-2 (Homo sapiens) (UniProt P09238); experiment: Inhibition of human recombinant MMP10 at 200 uM by HxBPyne probe-based competitive activity based protein profiling assay in presence of 5 uM HxBpane competitor; outline: as §1
[14] = biological target: Stromelysin-1 (Homo sapiens) (UniProt P08254); experiment: Inhibition of human recombinant MMP3 at 200 uM by HxBPyne probe-based competitive activity based protein profiling assay in presence of 5 uM HxBpane competitor; outline: as §1
Collagenase 3 [15] = biological target: T2, Collagenase 3; experiment: Inhibition of human recombinant MMP13 by fluorogenic substrate assay
[16] = biological target: Disintegrin and metalloproteinase domain-containing protein 17 (Homo sapiens) (UniProt P78536); experiment: Inhibition of human recombinant ADAM17 at 200 uM by HxBPyne probe-based competitive activity based protein profiling assay in presence of 5 uM HxBpane competitor; outline: as §1
Chain of Disintegrin and metalloproteinase domain-containing protein 17 (Homo sapiens) (P78536 whole entry, the tested form may be a part): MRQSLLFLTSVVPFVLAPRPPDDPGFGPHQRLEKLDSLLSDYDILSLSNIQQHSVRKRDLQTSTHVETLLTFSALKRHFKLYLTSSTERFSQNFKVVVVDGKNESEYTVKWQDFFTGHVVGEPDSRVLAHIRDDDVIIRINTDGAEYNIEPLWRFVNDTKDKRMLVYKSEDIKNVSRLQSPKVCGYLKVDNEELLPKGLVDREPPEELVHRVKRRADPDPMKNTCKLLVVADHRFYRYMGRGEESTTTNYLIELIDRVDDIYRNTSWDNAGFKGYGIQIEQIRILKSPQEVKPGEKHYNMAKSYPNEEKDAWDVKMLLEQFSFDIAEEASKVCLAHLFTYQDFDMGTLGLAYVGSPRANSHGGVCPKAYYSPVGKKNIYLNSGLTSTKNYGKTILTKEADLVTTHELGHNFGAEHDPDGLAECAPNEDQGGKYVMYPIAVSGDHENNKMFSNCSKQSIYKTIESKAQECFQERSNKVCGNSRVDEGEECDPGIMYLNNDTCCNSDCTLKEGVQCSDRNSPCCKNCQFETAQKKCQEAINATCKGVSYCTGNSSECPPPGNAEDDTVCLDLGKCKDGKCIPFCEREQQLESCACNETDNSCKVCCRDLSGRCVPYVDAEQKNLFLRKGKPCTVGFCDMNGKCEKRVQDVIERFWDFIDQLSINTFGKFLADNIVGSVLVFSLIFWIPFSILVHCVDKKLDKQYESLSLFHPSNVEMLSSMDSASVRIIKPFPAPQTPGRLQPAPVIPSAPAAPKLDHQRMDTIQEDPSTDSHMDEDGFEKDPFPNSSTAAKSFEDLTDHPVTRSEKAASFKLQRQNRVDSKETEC

T1 sequence (P14780 whole entry): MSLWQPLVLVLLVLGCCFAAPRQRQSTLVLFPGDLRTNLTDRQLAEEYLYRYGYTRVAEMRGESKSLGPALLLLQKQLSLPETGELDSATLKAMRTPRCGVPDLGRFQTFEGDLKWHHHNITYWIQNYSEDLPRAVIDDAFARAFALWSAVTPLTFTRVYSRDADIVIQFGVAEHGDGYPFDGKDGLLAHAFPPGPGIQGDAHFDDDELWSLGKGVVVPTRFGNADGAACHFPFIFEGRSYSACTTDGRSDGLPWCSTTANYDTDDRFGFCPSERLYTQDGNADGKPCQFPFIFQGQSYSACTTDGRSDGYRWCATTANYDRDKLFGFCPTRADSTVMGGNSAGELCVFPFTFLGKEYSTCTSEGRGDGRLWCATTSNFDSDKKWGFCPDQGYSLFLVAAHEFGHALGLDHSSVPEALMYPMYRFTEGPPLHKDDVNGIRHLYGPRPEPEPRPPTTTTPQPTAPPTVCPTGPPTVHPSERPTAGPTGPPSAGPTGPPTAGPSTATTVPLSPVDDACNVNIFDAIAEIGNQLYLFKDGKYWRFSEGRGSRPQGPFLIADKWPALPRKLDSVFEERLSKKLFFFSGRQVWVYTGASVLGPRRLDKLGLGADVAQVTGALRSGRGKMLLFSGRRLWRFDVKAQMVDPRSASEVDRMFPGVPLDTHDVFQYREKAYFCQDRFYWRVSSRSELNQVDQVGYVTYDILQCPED
Chain of Matrilysin (Homo sapiens) (P09237 whole entry): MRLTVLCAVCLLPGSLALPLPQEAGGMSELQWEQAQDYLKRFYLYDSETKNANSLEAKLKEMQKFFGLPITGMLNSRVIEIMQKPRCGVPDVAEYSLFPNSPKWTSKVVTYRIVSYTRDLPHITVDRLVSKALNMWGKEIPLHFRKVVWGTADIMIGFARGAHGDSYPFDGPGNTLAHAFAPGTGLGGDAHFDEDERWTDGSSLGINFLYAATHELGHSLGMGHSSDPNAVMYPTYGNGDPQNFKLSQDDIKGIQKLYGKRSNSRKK
Chain of Angiotensin-converting enzyme 2 (Homo sapiens) (Q9BYF1 18-805 limits assumed): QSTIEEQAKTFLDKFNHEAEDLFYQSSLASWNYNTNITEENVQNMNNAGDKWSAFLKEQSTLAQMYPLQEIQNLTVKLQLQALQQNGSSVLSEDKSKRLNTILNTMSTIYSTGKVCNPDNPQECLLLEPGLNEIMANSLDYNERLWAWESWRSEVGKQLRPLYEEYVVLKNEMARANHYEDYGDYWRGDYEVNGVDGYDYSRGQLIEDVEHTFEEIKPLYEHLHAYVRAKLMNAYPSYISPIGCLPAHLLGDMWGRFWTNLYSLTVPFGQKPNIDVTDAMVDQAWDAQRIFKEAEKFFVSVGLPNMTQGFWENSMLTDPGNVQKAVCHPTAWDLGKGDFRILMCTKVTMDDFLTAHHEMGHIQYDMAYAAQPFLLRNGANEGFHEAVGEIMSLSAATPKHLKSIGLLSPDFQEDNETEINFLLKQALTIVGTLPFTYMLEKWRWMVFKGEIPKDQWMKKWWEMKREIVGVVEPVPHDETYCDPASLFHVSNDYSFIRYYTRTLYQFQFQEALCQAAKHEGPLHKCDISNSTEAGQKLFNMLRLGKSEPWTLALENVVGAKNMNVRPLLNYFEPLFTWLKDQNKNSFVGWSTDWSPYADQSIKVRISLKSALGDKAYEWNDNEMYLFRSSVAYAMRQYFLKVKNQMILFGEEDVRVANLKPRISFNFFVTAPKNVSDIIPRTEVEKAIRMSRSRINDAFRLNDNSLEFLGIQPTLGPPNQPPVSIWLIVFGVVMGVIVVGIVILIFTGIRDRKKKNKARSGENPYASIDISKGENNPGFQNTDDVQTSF
Chain of Methionine aminopeptidase 2 (Homo sapiens) (P50579 2-478 limits assumed): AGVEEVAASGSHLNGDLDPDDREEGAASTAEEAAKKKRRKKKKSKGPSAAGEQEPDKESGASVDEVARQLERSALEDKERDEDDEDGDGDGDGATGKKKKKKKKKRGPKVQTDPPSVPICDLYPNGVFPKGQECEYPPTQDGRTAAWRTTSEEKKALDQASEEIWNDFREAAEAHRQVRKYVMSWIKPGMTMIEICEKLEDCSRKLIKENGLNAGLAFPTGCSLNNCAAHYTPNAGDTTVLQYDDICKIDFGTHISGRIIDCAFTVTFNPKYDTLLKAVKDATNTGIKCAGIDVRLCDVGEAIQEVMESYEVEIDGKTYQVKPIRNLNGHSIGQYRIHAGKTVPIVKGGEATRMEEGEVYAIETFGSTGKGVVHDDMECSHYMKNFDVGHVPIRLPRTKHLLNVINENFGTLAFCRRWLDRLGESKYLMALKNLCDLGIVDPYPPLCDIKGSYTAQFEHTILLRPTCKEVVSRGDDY
Chain of Matrix metalloproteinase-16 (Homo sapiens) (P51512 whole entry): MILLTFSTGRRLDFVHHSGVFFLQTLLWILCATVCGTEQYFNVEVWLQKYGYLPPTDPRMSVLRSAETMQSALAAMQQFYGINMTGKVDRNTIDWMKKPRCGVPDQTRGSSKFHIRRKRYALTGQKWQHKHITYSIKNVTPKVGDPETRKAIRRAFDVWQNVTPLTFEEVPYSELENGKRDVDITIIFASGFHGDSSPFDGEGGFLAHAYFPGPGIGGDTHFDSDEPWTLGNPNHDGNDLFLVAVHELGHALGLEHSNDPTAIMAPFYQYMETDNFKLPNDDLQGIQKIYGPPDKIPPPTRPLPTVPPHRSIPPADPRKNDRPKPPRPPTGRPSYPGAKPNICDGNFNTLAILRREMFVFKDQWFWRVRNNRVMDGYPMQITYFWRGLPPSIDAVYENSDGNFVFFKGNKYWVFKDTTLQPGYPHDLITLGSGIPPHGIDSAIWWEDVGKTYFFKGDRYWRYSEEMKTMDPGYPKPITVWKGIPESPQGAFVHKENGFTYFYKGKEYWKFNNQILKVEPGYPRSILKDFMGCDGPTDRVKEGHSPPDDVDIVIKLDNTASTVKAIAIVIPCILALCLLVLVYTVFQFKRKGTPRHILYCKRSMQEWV
Chain of A disintegrin and metalloproteinase with thrombospondin motifs 1 (Homo sapiens) (Q9UHI8 whole entry): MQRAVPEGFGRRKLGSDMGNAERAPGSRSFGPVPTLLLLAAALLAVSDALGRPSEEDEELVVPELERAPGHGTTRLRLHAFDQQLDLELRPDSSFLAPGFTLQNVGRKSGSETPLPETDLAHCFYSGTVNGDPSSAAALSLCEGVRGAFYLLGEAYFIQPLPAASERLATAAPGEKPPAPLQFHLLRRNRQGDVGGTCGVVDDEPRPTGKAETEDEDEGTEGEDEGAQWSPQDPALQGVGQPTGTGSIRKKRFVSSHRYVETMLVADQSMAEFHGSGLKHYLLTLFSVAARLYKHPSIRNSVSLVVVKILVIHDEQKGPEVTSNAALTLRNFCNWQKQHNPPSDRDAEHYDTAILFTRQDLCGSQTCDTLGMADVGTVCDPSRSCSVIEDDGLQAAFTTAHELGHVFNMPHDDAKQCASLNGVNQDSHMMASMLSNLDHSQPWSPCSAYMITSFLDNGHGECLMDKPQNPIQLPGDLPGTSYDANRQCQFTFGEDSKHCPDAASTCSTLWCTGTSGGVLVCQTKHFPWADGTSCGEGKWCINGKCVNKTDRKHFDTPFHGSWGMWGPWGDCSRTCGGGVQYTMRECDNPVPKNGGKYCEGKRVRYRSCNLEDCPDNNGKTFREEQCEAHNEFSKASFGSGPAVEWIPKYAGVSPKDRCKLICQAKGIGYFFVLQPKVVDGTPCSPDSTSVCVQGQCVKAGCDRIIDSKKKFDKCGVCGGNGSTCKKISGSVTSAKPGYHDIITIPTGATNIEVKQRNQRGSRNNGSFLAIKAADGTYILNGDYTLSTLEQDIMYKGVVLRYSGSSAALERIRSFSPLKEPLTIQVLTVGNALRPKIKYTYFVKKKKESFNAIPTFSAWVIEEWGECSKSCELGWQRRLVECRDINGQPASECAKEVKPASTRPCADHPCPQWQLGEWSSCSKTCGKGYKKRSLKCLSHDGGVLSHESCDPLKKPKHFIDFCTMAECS
Chain of Stromelysin-1 (Homo sapiens) (P08254 100-477 limits assumed): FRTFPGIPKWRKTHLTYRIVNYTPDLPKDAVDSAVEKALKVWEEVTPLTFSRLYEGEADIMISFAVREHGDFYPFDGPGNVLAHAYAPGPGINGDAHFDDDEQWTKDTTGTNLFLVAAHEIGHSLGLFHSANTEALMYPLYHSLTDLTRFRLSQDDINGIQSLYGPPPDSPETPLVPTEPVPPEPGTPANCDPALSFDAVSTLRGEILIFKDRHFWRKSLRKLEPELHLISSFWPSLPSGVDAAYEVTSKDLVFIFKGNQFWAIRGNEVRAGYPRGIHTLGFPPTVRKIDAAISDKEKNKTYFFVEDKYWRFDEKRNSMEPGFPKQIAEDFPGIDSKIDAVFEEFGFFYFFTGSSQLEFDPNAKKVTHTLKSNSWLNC

| IC50 [1] | Activity [2] | IC50 (Collagenase 3 [3]) | Activity [4] | Activity [5] | Activity [6] | Activity [7] | Activity [8] | Activity [9] | Activity [10] | Activity [11] | Activity (Neutrophil collagenase) | Activity [12] | Activity [13] | Activity [14] | IC50 (Collagenase 3 [15]) | Activity [16] | SMILES |
| --- | --- | --- | --- | --- | --- | --- | --- | --- | --- | --- | --- | --- | --- | --- | --- | --- | --- |
| > 100 µM | inactive | 20 µM | inactive | inactive | inactive | inactive | inactive | inactive | inactive | inactive | inactive | inactive | inactive | inactive | 1600 nM | inactive | COc1ccc(CSc2nc(C)cc(O)n2)cc1 |
| > 100 µM | inactive | 3.8 µM | inactive | inactive | inactive | inactive | inactive | inactive | inactive | inactive | inactive | inactive | inactive | inactive | 920 nM | inactive | Oc1nc(SCc2ccc(Cl)cc2)nc2c1CCC2 |
